Measured values as given in ChEMBL document CHEMBL1150387, “Development and experimental validation of a docking strategy for the generation of kinase-targeted libraries” (J Med Chem, 2008).

How the values were obtained:
[1] = target: Tyrosine-protein kinase ABL1 (Homo sapiens) (UniProt P00519); experiment: Inhibition of Abl at 10 uM by HTRF assay relative to control
Method in brief: (§1)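 HTRF kinase assay, one panel of kinases. Inhibitor stock 50 µM in 100% DMSO; tested at 10 µM. ATP and substrate at final levels near Km. Final buffer: 50 mM Hepes/NaOH pH 7.4, 40 µM Na3VO4, 0.005% Tween-20, 1 mM DTT, MnCl2 or MgCl2 at kinase-dependent levels. Started by adding ATP/substrate. Reaction run at room temperature, time varied by kinase. Detection mix in 50 mM Hepes pH 7.4, 0.1% BSA, 150 mM KF, incubated ≥1 h at room temperature. Activity expressed as % of uninhibited control; n=2.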

[2] = target: Calcium/calmodulin-dependent protein kinase type II subunit alpha (Homo sapiens) (UniProt Q9UQM7); experiment: Inhibition of CaMK2alpha at 10 uM by HTRF assay relative to control; method in brief: as §1
[3] = target: Vascular endothelial growth factor receptor 2 (Homo sapiens) (UniProt P35968); experiment: Inhibition of KDR at 10 uM by HTRF assay relative to control; method in brief: as §1
[4] = target: Protein kinase C gamma type (Homo sapiens) (UniProt P05129); experiment: Inhibition of PKCgamma at 10 uM by HTRF assay relative to control; method in brief: as §1
[5] = Inhibition of AMPKalpha at 10 uM by HTRF assay relative to control; method in brief: as §1
[6] = target: Serine/threonine-protein kinase Chk2 (Homo sapiens) (UniProt O96017); experiment: Inhibition of CHK2 at 10 uM by HTRF assay relative to control; method in brief: as §1
[7] = target: T1, Ephrin type-B receptor 4 (Homo sapiens) (UniProt P54760); experiment: Inhibition of EphB4 at 10 uM by HTRF assay relative to control; method in brief: as §1
T1 sequence (whole entry): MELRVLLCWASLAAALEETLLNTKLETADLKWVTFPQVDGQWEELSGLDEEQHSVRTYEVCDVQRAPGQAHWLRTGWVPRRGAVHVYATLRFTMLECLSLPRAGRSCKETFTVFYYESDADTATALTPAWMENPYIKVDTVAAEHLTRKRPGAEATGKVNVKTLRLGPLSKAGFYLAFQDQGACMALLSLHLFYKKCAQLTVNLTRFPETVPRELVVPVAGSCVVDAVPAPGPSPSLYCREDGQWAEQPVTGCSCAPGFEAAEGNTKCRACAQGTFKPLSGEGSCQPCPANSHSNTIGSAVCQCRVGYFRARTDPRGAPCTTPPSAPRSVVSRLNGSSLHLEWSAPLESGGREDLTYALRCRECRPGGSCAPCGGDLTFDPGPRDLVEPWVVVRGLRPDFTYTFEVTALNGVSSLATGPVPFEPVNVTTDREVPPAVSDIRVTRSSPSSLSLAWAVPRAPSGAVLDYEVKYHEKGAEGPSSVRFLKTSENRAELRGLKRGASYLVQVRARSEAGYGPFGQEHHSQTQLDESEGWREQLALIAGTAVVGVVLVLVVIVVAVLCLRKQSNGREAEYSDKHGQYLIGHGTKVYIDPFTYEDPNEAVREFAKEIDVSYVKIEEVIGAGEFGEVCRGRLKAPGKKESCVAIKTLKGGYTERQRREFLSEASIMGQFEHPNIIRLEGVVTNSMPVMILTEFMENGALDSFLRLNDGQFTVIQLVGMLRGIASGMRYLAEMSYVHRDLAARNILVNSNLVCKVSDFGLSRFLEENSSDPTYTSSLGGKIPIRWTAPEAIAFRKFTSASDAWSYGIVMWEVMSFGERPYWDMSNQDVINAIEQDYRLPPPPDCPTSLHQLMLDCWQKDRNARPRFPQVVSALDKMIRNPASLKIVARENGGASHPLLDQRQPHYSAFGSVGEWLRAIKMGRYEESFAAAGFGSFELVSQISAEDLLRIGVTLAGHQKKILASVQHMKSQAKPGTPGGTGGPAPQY

[8] = target: Insulin-like growth factor 1 receptor (Homo sapiens) (UniProt P08069); experiment: Inhibition of IGF1R at 10 uM by HTRF assay relative to control; method in brief: as §1
[9] = target: T2, Inhibitor of nuclear factor kappa-B kinase subunit beta (Homo sapiens) (UniProt O14920); experiment: Inhibition of IKK-beta at 10 uM by HTRF assay relative to control; method in brief: as §1
T2 sequence (whole entry): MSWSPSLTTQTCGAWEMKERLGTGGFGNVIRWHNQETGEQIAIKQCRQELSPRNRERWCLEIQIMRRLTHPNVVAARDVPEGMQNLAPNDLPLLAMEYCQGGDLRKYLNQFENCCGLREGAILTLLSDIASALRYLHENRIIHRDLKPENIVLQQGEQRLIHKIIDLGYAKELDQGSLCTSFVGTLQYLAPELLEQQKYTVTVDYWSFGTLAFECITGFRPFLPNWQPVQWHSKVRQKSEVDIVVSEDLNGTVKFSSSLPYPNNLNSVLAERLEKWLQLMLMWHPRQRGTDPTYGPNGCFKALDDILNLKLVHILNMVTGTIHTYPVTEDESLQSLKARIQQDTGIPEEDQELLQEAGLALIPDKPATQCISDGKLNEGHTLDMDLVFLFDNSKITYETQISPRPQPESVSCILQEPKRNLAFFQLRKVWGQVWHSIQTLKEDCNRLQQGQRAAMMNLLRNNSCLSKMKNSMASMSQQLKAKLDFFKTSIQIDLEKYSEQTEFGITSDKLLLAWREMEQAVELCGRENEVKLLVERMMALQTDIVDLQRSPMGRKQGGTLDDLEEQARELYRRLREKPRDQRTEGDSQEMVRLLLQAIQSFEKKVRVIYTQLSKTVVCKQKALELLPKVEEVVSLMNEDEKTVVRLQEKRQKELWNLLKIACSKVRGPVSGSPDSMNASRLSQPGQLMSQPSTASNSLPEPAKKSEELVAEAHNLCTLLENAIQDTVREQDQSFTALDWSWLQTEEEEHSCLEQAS

[10] = target: Tyrosine-protein kinase Fes/Fps (Homo sapiens) (UniProt P07332); experiment: Inhibition of FES at 10 uM by HTRF assay relative to control; method in brief: as §1
[11] = target: Vascular endothelial growth factor receptor 1 (Homo sapiens) (UniProt P17948); experiment: Inhibition of FLT1 at 10 uM by HTRF assay relative to control; method in brief: as §1
[12] = target: RAC-alpha serine/threonine-protein kinase (Homo sapiens) (UniProt P31749); experiment: Inhibition of AKT1/PKBalpha at 10 uM by HTRF assay relative to control; method in brief: as §1
[13] = target: Mitogen-activated protein kinase 14 (Homo sapiens) (UniProt Q16539); experiment: Inhibition of p38alpha at 10 uM by HTRF assay relative to control; method in brief: as §1
Chain of Mitogen-activated protein kinase 14 (Homo sapiens) (Q16539 whole entry): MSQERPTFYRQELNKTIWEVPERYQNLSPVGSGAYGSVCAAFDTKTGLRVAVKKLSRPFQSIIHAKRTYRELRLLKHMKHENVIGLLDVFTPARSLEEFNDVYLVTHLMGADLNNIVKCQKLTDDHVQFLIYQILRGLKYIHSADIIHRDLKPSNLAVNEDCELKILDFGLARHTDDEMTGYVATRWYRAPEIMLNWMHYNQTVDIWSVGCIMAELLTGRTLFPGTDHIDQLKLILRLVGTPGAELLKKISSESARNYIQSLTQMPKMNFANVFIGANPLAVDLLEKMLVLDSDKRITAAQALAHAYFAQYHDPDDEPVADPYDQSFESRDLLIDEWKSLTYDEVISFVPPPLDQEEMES

Chain of RAC-alpha serine/threonine-protein kinase (Homo sapiens) (P31749 whole entry): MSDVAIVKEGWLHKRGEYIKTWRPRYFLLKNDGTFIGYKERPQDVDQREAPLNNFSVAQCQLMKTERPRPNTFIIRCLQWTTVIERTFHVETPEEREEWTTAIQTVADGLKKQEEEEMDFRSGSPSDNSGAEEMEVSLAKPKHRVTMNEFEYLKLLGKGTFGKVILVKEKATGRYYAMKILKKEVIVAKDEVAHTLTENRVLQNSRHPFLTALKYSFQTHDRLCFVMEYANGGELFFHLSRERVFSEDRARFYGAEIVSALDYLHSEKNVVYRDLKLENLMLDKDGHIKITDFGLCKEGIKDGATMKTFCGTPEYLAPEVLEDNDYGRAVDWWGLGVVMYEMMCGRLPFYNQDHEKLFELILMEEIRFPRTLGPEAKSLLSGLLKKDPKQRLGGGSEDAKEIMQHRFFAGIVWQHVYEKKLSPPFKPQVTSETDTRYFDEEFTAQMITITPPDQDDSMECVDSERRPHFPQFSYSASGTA
Chain of Serine/threonine-protein kinase Chk2 (Homo sapiens) (O96017 whole entry): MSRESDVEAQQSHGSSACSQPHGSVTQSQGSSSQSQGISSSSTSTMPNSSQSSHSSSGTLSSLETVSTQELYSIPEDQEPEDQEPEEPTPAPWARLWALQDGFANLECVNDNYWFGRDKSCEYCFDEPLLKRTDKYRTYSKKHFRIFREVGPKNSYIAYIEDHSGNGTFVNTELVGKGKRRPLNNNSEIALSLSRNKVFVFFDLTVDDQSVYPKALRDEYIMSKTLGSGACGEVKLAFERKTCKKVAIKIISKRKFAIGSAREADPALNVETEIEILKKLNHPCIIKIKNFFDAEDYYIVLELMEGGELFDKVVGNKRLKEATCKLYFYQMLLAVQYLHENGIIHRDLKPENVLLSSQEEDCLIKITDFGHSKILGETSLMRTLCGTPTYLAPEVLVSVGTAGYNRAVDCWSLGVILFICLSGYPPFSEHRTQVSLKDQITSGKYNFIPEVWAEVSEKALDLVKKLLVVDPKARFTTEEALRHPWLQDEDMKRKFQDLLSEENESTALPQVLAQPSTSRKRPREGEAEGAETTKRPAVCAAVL
Chain of Calcium/calmodulin-dependent protein kinase type II subunit alpha (Homo sapiens) (Q9UQM7 whole entry): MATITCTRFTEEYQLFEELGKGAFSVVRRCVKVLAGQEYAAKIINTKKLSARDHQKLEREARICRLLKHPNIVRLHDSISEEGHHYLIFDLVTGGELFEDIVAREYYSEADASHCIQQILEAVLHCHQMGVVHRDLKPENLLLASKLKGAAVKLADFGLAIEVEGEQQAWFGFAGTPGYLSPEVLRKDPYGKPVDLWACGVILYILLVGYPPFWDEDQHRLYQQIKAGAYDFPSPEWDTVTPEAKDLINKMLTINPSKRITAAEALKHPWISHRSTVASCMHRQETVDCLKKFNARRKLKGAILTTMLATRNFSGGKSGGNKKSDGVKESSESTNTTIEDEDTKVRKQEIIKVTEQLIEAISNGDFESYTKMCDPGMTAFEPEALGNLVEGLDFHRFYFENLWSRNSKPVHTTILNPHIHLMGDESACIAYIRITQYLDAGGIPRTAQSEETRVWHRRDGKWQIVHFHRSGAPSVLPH
Chain of Tyrosine-protein kinase ABL1 (Homo sapiens) (P00519 whole entry): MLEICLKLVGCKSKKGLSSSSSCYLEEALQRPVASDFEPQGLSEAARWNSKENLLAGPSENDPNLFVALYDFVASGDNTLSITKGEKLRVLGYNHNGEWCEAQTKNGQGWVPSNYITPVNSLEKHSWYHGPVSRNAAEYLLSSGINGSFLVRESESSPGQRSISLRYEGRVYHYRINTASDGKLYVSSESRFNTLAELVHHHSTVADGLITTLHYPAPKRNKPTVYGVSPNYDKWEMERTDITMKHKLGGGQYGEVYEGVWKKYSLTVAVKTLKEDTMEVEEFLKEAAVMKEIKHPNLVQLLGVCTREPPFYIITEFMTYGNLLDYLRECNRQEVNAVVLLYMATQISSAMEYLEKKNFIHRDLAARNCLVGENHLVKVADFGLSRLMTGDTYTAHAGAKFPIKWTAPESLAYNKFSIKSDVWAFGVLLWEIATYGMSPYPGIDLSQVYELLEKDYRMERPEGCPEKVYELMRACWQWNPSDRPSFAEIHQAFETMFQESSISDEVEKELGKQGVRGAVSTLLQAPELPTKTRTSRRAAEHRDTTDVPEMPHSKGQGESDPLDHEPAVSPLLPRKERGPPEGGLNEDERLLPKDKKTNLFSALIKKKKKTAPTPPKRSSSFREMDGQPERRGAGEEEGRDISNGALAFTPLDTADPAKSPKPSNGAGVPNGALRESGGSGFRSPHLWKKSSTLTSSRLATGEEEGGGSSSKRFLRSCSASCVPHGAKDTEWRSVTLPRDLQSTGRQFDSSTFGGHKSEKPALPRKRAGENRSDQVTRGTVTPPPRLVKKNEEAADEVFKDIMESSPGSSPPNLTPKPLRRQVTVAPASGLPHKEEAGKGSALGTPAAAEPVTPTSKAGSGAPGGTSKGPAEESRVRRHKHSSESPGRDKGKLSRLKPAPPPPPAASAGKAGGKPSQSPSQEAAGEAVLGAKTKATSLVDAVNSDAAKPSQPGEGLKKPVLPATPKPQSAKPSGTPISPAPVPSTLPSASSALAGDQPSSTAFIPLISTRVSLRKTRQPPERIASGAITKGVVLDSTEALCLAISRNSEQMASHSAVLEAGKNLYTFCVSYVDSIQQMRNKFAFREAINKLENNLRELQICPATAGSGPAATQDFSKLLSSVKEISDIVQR
Chain of Vascular endothelial growth factor receptor 2 (Homo sapiens) (P35968 whole entry): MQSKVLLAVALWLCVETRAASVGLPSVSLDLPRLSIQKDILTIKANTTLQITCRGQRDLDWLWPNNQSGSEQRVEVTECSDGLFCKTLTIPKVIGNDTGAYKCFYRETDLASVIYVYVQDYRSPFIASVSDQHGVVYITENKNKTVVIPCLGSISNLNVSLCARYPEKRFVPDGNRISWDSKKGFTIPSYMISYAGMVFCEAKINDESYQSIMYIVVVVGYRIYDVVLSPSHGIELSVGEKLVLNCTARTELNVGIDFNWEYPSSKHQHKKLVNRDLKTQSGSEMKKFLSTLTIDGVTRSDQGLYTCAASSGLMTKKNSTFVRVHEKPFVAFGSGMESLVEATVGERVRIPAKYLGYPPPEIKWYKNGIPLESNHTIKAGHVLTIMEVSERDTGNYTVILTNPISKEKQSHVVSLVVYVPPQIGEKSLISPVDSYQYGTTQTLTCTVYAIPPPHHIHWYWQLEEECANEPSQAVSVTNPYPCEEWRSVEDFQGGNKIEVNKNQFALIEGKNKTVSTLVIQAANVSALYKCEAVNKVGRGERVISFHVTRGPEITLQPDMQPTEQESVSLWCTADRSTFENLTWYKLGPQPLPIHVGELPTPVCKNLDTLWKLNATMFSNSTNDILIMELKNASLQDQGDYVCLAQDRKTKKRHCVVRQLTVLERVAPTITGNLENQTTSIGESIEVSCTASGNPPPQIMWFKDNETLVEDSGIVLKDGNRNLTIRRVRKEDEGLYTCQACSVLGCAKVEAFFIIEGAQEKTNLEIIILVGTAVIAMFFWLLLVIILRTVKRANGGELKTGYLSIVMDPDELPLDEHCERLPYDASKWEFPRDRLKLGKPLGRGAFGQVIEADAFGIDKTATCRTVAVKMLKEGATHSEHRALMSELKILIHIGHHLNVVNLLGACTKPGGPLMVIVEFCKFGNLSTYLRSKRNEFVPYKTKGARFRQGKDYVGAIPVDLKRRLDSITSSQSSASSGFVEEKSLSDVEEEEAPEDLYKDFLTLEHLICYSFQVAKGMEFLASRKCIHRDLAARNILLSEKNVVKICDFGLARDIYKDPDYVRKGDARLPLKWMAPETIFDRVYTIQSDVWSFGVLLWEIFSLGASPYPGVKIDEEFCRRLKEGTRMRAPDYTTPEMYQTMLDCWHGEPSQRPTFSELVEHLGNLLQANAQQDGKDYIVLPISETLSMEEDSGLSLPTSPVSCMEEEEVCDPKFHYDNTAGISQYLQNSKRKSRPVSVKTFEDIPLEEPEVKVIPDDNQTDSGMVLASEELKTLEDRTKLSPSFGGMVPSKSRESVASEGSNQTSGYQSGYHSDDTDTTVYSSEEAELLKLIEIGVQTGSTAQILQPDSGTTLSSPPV

| SMILES | inhibition [1] [%] | inhibition [2] [%] | inhibition [3] [%] | inhibition [4] [%] | inhibition [5] [%] | inhibition [6] [%] | inhibition [7] [%] | inhibition [8] [%] | inhibition [9] [%] | inhibition [10] [%] | inhibition [11] [%] | inhibition [12] [%] | inhibition [13] [%] |
| --- | --- | --- | --- | --- | --- | --- | --- | --- | --- | --- | --- | --- | --- |
| O=C(NCCc1ccc(O)cc1)c1cccc(Nc2nccc(Nc3ccc4ncsc4c3)n2)c1 | 11 | 0 | 43 | 16 | 8 | 0 | 0 | 2 | 11 | 45 | 42 | 0 | 9 |
| CN(CCc1ccccn1)C(=O)[C@@H]1CCCN1c1nccc(Nc2ccccc2)n1 | 8 | 1 | 2 | 6 | 0 | 3 | 0 | 0 | 0 | 8 | 0 | 1 | 0 |
| O=C(NC1Cc2ccccc2C1)c1cccc(Nc2ccnc(N3CCN(c4ccccc4)CC3)n2)c1 | 11 | 0 | 6 | 3 | 9 | 1 | 0 | 0 | 1 | 5 | 0 | 2 | 1 |
| Cc1cccc(N(C)c2cc(Nc3cccc(C(=O)N4CCCC5CCCCC54)c3)ncn2)c1 (configuration not stated) | 13 | 0 | 0 | 5 | 1 | 2 | 0 | 0 | 7 | 7 | 8 | 6 | 0 |
| COC[C@@H]1CCCN1C(=O)[C@@H]1CCCN1c1cc(Nc2cccc(OC)c2)nc(N)n1 | 0 | 0 | 4 | 0 | 2 | 0 | 0 | 5 | 9 | 8 | 3 | 0 | 8 |
| COC[C@@H]1CCCN1C(=O)C1CCCN1c1cc(Nc2cccc(Br)c2)ncn1 (some centres not stated) | 7 | 0 | 0 | 5 | 0 | 3 | 0 | 0 | 1 | 5 | 0 | 0 | 0 |
| COC(=O)C(CO)NC(=O)[C@@H]1CCCN1c1nccc(Oc2cccc(C)c2)n1 (some centres not stated) | 10 | 0 | 5 | 4 | 0 | 3 | 0 | 0 | 1 | 0 | 0 | 0 | 7 |
| Nc1nc(Nc2ccccc2)cc(N2CCC(C(=O)NCCc3ccccn3)CC2)n1 | 0 | 0 | 1 | 5 | 0 | 0 | 0 | 0 | 1 | 0 | 0 | 0 | 12 |
| Cc1cccc(N(C)c2cc(Nc3cccc(C(=O)NCCCn4ccnc4)c3)ncn2)c1 | 71 | 0 | 26 | 2 | 5 | 0 | 0 | 0 | 0 | 22 | 0 | 0 | 20 |
